What was measured:
Assay type in all cases: functional
[1] = tested on: HeLa; assay: Cytotoxicity against human HeLa cells by MTT assay; details: read-out: ED50 (the source's name)
Method in brief: (§1)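 Cells obtained from ATCC. Cytotoxicity read by MTT [3-(4,5-dimethylthiazol-2-yl)-2,5-diphenyltetrazolium bromide] colorimetric method.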

[2] = Cytotoxicity against human Hepa 59T/VGH cells by MTT assay; details: read-out: ED50 (the source's name)
[3] = tested on: KB; assay: Cytotoxicity against human KB cells by MTT assay; details: read-out: ED50 (the source's name); method in brief: as §1
[4] = tested on: Radical scavenging activity; assay: Antioxidant activity assessed as DPPH radical scavenging activity at 100 uM
Method in brief: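 Test compound in 100 mM Tris-HCl (pH 7.4) added to 500 μM DPPH in ethanol (concentration of the added solution), shaken, then left 20 min at room temperature in the dark. Absorbance read at 517 nm by UV-vis spectrophotometer; a table footnote cites a DPPH-HPLC method. Values are mean ± SD of 8 samples.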

SMILES: COc1c2c(cc3c1-c1c(cc4c(c1OC)OCO4)[C@H](O)[C@@H](C)[C@@H](C)C3)OCO2
- EC50 [1]: ≥ 5 µg/mL
- EC50 [2]: ≥ 5 µg/mL
- EC50 [3]: ≥ 5 µg/mL

SMILES: O=C1O[C@H]([C@@H](O)CO)C(O)=C1O
- Activity [4]: 12.5%

SMILES: COc1cc2c(c(O)c1OC)-c1c(cc3c(c1OC)OCO3)[C@H](OC(=O)/C=C/c1ccccc1)[C@H](C)[C@H](C)C2 [1-DEMETHYLKADSUPHILIN A]
- EC50 [1]: ≥ 5 µg/mL
- EC50 [2]: ≥ 5 µg/mL
- EC50 [3]: ≥ 5 µg/mL

SMILES: C/C=C(/C)C(=O)O[C@H]1c2cc3c(c(OC)c2-c2c(cc(OC)c(OC)c2O)C[C@@H](C)[C@H]1C)OCO3 [ANGELOYLBINANKADSURIN A]
- EC50 [1]: ≥ 5 µg/mL
- EC50 [2]: ≥ 5 µg/mL
- EC50 [3]: ≥ 5 µg/mL
- Activity [4]: 2.3%

SMILES: COC1=C(OC)C(=O)[C@]23C(=C1)C[C@@H](C)[C@@]2(C)[C@@H](O)c1cc2c(cc13)OCO2 [KADSULIGNAN K]
- EC50 [1]: ≥ 5 µg/mL
- EC50 [2]: ≥ 5 µg/mL
- EC50 [3]: ≥ 5 µg/mL
- Activity [4]: 4.6%

SMILES: COc1cc2c(c(OC)c1OC)-c1c(cc3c(c1OC)OCO3)[C@H](OC(=O)/C=C/c1ccccc1)[C@H](C)[C@H](C)C2 [KADSUPHILINS A]
- EC50 [1]: ≥ 5 µg/mL
- EC50 [2]: ≥ 5 µg/mL
- EC50 [3]: ≥ 5 µg/mL
- Activity [4]: 1.5%

SMILES: COc1c(O)cc2c(c1OC)-c1c(cc3c(c1OC)OCO3)C[C@H](C)[C@H](C)[C@@H]2O [KADSUPHILINS B]
- EC50 [1]: ≥ 5 µg/mL
- EC50 [2]: ≥ 5 µg/mL
- EC50 [3]: ≥ 5 µg/mL

SMILES: C/C=C(/C)C(=O)O[C@H]1c2cc3c(c(OC)c2-c2c(cc(OC)c(OC)c2O)[C@H](OC(=O)/C(C)=C\C)[C@](C)(O)[C@H]1C)OCO3 [SCHIZANRIN J]
- EC50 [1]: ≥ 5 µg/mL
- EC50 [2]: ≥ 5 µg/mL
- EC50 [3]: ≥ 5 µg/mL
- Activity [4]: 1.9%
